The values below come from article PMC3375358 (Journal of Medicinal Chemistry, 2012).

Experiment [1] concerns CREB-mediated gene transcription. The experiment in a line: CREB reporter assay in HEK 293T cells. The experiment is classed as cell-based. In a few lines:
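Inhibition of CREB-dependent reporter transcription by test compounds was measured in HEK 293T cells, with a top concentration of 50 μM. IC50 values are given as mean ± SD from at least two independent experiments. Where IC50 was not reached at the highest concentration, the value is recorded as >50.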

The target of another experiment is KIX-KID interaction (Homo sapiens, UniProt Q92793). The experiment in a line: in vitro renilla luciferase complementation assay for KIX-KID interaction. Type of experiment: biochemical. An outline of the steps:
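KIX-KID binding was measured in vitro by renilla luciferase complementation, with test compounds up to 50 μM. IC50 values are given as mean ± SD from at least two independent experiments. The value is listed as >50 if IC50 was not reached at the top concentration.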

Sequence of KIX-KID interaction (Q92793 587-666 limits assumed): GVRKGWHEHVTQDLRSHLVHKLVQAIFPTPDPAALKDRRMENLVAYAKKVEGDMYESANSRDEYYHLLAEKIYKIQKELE

`Cn1nc(Nc2ccc(Cl)cc2)c2cc3ccccc3cc21` [Compound 6, N-(4-Chlorophenyl)-1-methyl-1H-benzo[f]indazol-3-amine]: in experiment [1], the “activity in cell-based CREB reporter assay (in words)” value was “inactive”.
`O=c1[nH]c2cc3ccccc3cc2c(=O)n1-c1ccc(Cl)cc1` [Compound 3, 3-(4-Chlorophenyl)-benzo[g]quinazoline-2,4-(1H,3H)-dione]: the “activity in inhibiting KIX-KID interaction (in words)” value on KIX-KID interaction is listed as “neither of these compounds showed any activity”. The “activity in cell-based CREB reporter assay (in words)” value in experiment [1] is “low or no inhibitory activity”.
The corresponding values for `O=c1oc2cc3ccccc3cc2c(=O)n1-c1ccc(Cl)cc1` [Compound 2, 3-(4-Chlorophenyl)-2H-naphtho[2,3-e][1,3]oxazine-2,4-(3H)-dione] are “neither of these compounds showed any activity” and “low or no inhibitory activity”.
The corresponding values for `Clc1ccc(Nc2noc3cc4ccccc4cc23)cc1` [Compound 4, N-(4-Chlorophenyl)-naphtho[2,3-d]isoxazol-3-amine] are “inactive” and “very weak activity”.
